Most compounds without a hit are left out; they make up all but 2% or so of the library.
DNMT1 block: blocks human DNA methyltransferase DNMT1; P26358; DNMT1 molecular beacon, Hinp1I cleavage, fluorescence; inhibition (reported as % activation of signal), % at 10 µM; 360,000 compounds, 0.83% hits; AID 588458; in the data active = inhibition above about 50%
Scp1 inh: blocks human Scp-1 phosphatase activity; Q9GZU7; Recombinant Scp1, phosphopeptide, malachite green phosphate absorbance; inhibition, % at 20 µM; 340,000 compounds, 0.88% hits;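 active = inhibition above about 50% at 20 µM, limit read from the data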
Target sequence (Q9GZU7 76-261 limits assumed): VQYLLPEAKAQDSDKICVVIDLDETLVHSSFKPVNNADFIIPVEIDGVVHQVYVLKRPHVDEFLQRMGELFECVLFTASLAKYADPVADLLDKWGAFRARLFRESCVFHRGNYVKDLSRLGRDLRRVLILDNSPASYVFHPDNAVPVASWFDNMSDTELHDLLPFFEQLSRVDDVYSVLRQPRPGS
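Material: truncated SCP-1 phosphatase (76-261aa) / Buffer or medium: 50 mM Tris acetate pH 5.5, 0.005% Tween-20, 10 mM MgCl2 / Compound dosing: one concentration, 20 µM, with 1.0% DMSO / Incubation: 45 min room-temperature reaction, 5 min colour, 30 min stabiliser / Detection: colorimetric free-phosphate detection, absorbance 630 nm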
LMPTP block: LMPTP (human) inhibition; P24666; recombinant LMPTP-A, OMFP fluorogenic substrate, fluorescence intensity; inhibition, % at 20 µM; 360,000 compounds, 0.22% hits;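 active = compounds that cut the enzyme signal by at least half of the control window in the single-dose screen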
Target sequence (P24666 whole entry, looked up): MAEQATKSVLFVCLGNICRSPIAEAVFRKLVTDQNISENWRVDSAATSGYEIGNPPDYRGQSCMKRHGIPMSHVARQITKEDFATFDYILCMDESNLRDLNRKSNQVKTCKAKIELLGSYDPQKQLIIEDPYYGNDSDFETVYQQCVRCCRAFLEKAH
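Test system: LMPTP-A phosphatase enzyme. Amount: LMPTP-A at 0.625 nM final in the reaction. Reagent: OMFP substrate, 400 µM final. Times: 50 min at room temperature. Signal: endpoint fluorescence intensity from OMFP dephosphorylation. Read-out basis: % inhibition. Benchmarks: no-enzyme and uninhibited controls.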
STEP inh: STEP (human) phosphatase inhibition | P54829 | recombinant STEP, OMFP fluorogenic substrate, fluorescence | inhibition, % at 20 µM | 360,000 compounds, 0.25% hits;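 active = inhibition at 20 µM, scaled per plate between control wells, above about 37%, limit read from the data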
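Material: STEP (striatal-enriched tyrosine phosphatase) enzyme, cell-free; Compound dosing: 20 µM single dose in 1% DMSO; Technique: fluorescence read at 480 nm ex / 540 nm em; Times: reaction 20 min, ambient temperature; Medium: 50 mM Bis-Tris pH 6.0 with 2.5 mM DTT and 0.005% Tween 20; Also added: OMFP at 25 µM.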
Rpn11 inh: Rpn11 (human) deubiquitinase inhibition; inhibition, % at 20 µM; AID 588493; human 26S proteasome, Ub4-pepOG fluorescence polarization; 20S core pre-blocked with epoxomicin; 360,000 compounds, 0.59% hits; O00487;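 active = inhibition at 20 µM, scaled to each plate's controls, above about 33%, limit read from the data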
Target sequence (O00487 whole entry, looked up): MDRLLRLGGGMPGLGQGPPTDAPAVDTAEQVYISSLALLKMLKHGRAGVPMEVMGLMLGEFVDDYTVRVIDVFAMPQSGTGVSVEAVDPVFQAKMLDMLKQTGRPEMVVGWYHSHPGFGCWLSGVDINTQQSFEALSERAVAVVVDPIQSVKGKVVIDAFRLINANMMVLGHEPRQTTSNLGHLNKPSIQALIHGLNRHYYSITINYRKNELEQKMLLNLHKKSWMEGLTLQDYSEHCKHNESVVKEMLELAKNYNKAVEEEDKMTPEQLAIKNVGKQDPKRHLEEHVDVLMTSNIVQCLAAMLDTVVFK
A number is an active result.

How did Nc1ccc(-c2c3ccc(=O)cc-3oc3cc(O)ccc23)c(C(=O)O)c1 do in these assays?
DNMT1 block: active; Scp1 inh: inactive; LMPTP block: inactive; STEP inh: inactive; Rpn11 inh: inactive

Results for CCOC(=O)C(=Cc1ccc(N(C)C)cc1)C(=O)c1ccccc1 ?
DNMT1 block: inactive; LMPTP block: inactive; STEP inh: inactive; Rpn11 inh: inactive

How did COc1cc(/C=C2/C(=O)c3cccc([N+](=O)[O-])c3C2=O)c(Br)cc1O do in these assays?
DNMT1 block: inactive; Scp1 inh: 69; LMPTP block: inactive; STEP inh: inactive; Rpn11 inh: inactive

Results for CCOC(=O)C1CCN(c2nc(N)c3c(N)nc(SCC(=O)O)cc3c2C#N)CC1 ?
DNMT1 block: 74.8; Scp1 inh: 101.5; LMPTP block: inactive; STEP inh: inactive; Rpn11 inh: inactive

Results for Cc1nn(C)c(C)c1N1C(=O)c2cccc3c(N)ccc(c23)C1=O ?
DNMT1 block: 93.4; Scp1 inh: inactive; LMPTP block: inactive; STEP inh: inactive; Rpn11 inh: inactive

Results for COc1cc2nc(CN3CCN(S(=O)(=O)c4ccccc4C(F)(F)F)CC3)[nH]c(=O)c2cc1OC ?
DNMT1 block: inactive; Scp1 inh: inactive; LMPTP block: inactive; STEP inh: inactive; Rpn11 inh: inactive

Results for CCCCCC(=O)NNC(=O)c1ccc(F)cc1 ?
DNMT1 block: inactive; Scp1 inh: inactive; LMPTP block: inactive; STEP inh: inactive; Rpn11 inh: inactive

How did COC(=O)c1c(NC(=O)CN2C(=O)NC3(CCC(C)CC3)C2=O)sc2c1CCC2 (stereo unspecified) do in these assays?
DNMT1 block: inactive; Scp1 inh: inactive; LMPTP block: inactive; STEP inh: inactive; Rpn11 inh: inactive

What do the screens show for `CC(=O)C1=CCC(c2cccc(Cl)c2)N(S(=O)(=O)c2ccc(C)cc2)C1` (stereo unspecified)?
DNMT1 block: inactive; LMPTP block: inactive; STEP inh: inactive; Rpn11 inh: inactive

Results for CCN1CNC(=S)N(C(C)c2ccccc2)C1 (stereo unspecified) ?
DNMT1 block: inactive; Scp1 inh: inactive; LMPTP block: inactive; STEP inh: inactive; Rpn11 inh: inactive

What do the screens show for `O=C(Nc1cccnc1)c1cc2c(ccc3ccccc32)o1`?
DNMT1 block: inactive; Scp1 inh: inactive; LMPTP block: inactive; STEP inh: inactive; Rpn11 inh: 61.9

What do the screens show for `CCCCCCCCCCCC1=C(O)C(=O)C=C(O)C1=O`?
DNMT1 block: inactive; Scp1 inh: inactive; LMPTP block: 71.2; STEP inh: inactive; Rpn11 inh: inactive

What do the screens show for `C=C(C)C(=O)Nc1cccc(C2=NOC3(C2)C[C@H](C(N)=O)N(C(=O)CC#N)C3)c1` (stereo partly specified)?
Scp1 inh: 56.9

What do the screens show for `O=c1c2ccccc2sn1-c1nccs1`?
DNMT1 block: inactive; Scp1 inh: 96.5; LMPTP block: inactive; STEP inh: inactive; Rpn11 inh: inactive

Results for N#Cc1ccc(C(=O)OCC(=O)Nc2cccc(S(=O)(=O)NC3=NCCC3)c2)cc1 ?
DNMT1 block: inactive; Scp1 inh: inactive; LMPTP block: inactive; STEP inh: inactive; Rpn11 inh: inactive

What do the screens show for `N#C/C(=C\c1cccn1S(=O)(=O)c1cccc([N+](=O)[O-])c1)S(=O)(=O)c1ccc(F)cc1`?
DNMT1 block: inactive; LMPTP block: inactive; STEP inh: inactive; Rpn11 inh: inactive

How did O=[N+]([O-])c1cccc2c(S(=O)(=O)N3CCOCC3)cccc12 do in these assays?
DNMT1 block: inactive; Scp1 inh: inactive; LMPTP block: inactive; STEP inh: 59.1; Rpn11 inh: inactive

How did c1ccc(NC2=NCCN2CC2CCCCCC2)cc1 do in these assays?
DNMT1 block: inactive; Scp1 inh: inactive; LMPTP block: inactive; STEP inh: inactive; Rpn11 inh: inactive

How did O=C(NC(c1ccc(Cl)cc1)c1cnccn1)C1CCN(CCCOc2ccccc2)CC1 (stereo unspecified) do in these assays?
DNMT1 block: inactive; LMPTP block: inactive; STEP inh: inactive; Rpn11 inh: inactive

Results for CCS(=O)(=O)N1N=C(c2cccc(NS(C)(=O)=O)c2)CC1c1ccc(C)cc1 (stereo unspecified) ?
DNMT1 block: inactive; Scp1 inh: inactive; LMPTP block: inactive; STEP inh: inactive

Results for CCn1cc(C(=O)O)c(=O)c2cc(F)c(N3CCN(C(=S)NC(=O)c4ccccc4)CC3)cc21 ?
DNMT1 block: inactive; Scp1 inh: inactive; LMPTP block: 66; STEP inh: inactive; Rpn11 inh: inactive

What do the screens show for `NNc1nc2c(Cl)ccc(Cl)c2s1`?
DNMT1 block: inactive; Scp1 inh: inactive; LMPTP block: 85.1; STEP inh: inactive; Rpn11 inh: inactive

Results for COc1ccccc1-c1cc2nc(-c3ccccc3)cc(N3CCN(C(=O)c4ccco4)CC3)n2n1 ?
DNMT1 block: inactive; LMPTP block: inactive; STEP inh: inactive; Rpn11 inh: inactive

What do the screens show for `O=C(Nc1ccc(CSc2ccccc2)cc1)c1ccco1`?
DNMT1 block: inactive; Scp1 inh: inactive; LMPTP block: inactive; STEP inh: inactive; Rpn11 inh: inactive

How did N#Cc1c(NC(=O)c2ccccc2Cl)n(Cc2ccccc2)c2nc3ccccc3nc12 do in these assays?
DNMT1 block: 53.6; Scp1 inh: inactive; LMPTP block: inactive; STEP inh: inactive; Rpn11 inh: 55.4

What do the screens show for `Cc1ccc(S(=O)(=O)/N=C2\C=C(Nc3ccc(O)cc3)C(=O)c3ccccc32)cc1`?
DNMT1 block: 52.7; Scp1 inh: inactive; LMPTP block: inactive; STEP inh: inactive; Rpn11 inh: inactive

How did O=C(O)c1cccc(-n2sc3ccccc3c2=O)c1 do in these assays?
DNMT1 block: inactive; Scp1 inh: 88.2; LMPTP block: inactive; STEP inh: inactive; Rpn11 inh: inactive

What do the screens show for `CCCCCCCCCC(=O)O`?
DNMT1 block: inactive; Scp1 inh: inactive; LMPTP block: inactive; STEP inh: inactive; Rpn11 inh: inactive

What do the screens show for `O=S1(=O)C=C[C@H](COCc2ccccc2)N1`?
DNMT1 block: inactive; LMPTP block: inactive; STEP inh: inactive; Rpn11 inh: inactive

Results for O=C(Cn1cc(COc2ccc3ccccc3c2)nn1)NS(=O)(=O)c1cccc(OC(F)F)c1 ?
DNMT1 block: inactive; LMPTP block: inactive; STEP inh: inactive; Rpn11 inh: inactive

Results for Cc1ccc(/C=C/c2nc3sc(C(=O)O)c(C)c3c(=O)[nH]2)cc1[N+](=O)[O-] ?
DNMT1 block: inactive; Scp1 inh: 89.4; LMPTP block: 64.4; STEP inh: 99.0; Rpn11 inh: inactive

What do the screens show for `C#CCOCCOCCOCCNc1nc(N2CCN(C(=O)CCCCCCCCCCNC(=O)[C@H]([C@@H](C)CC)n3cc(CCCCCN)nn3)CC2)nc(N2CCN(C(=O)CCCCCCCCCCNC(=O)[C@H]([C@@H](C)CC)n3cc(CCCCN=C(N)N)nn3)CC2)n1`?
DNMT1 block: inactive; LMPTP block: inactive; STEP inh: inactive; Rpn11 inh: 88

How did COC1=CC(=O)C(O)=C(CCCCCCC/C=C/CCCCCCCC2=C(O)C(=O)C=C(OC)C2=O)C1=O do in these assays?
DNMT1 block: 81.9; Scp1 inh: 88.0; LMPTP block: 68.9; STEP inh: inactive; Rpn11 inh: inactive

Screens: PubChem BioAssay, Sanford-Burnham Center for Chemical Genomics
